Values joined by “and” are separate entries in the source; they are usually repeats but may differ in a detail not shown here. Identical values can stand only once.
Legend:
[1] = tested on: patients with relapsed and/or refractory MDS, CMML, or AML; test: Safety: adverse events, dose-limiting toxicities and deaths; assay type: in vivo, human; settings: Total
Summary of the method: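 Open-label, multicenter part 1 in adults with relapsed/refractory MDS, CMML or secondary AML. The 300 mg dose-expansion cohort took the test compound orally once daily with water only, at about the same time (±4 h), on every day of 28-day cycles. Deaths were split into ⩽30 days or >30 days after the last dose. The analysis covered all patients given at least one dose.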

[2] = tested on: patients with relapsed and/or refractory MDS, CMML, or AML; test: Clinical response per International Working Group criteria, PFS and OS; assay type: in vivo, human

Compound: CC(=O)N1CCC(Nc2cc(C(=O)NC[C@H](O)CN3CCc4ccccc4C3)ncn2)CC1 [GSK3326595]
- GSK3326595-related TEAE: Any SAE ([1]; N = 30): 6 (20%) n (%) and 6 (20) n (%)
- GSK3326595-related TEAE: Any TEAEs ([1]; N = 30): 22 (73) n (%)
- GSK3326595-related TEAE: Any grade 3/4 TEAE ([1]; N = 30): 13 (43) n (%)
- GSK3326595-related TEAE: Decreased appetite ([1]; N = 30): 4 (13%) n (%) and 4 (13) n (%)
- GSK3326595-related TEAE: Decreased platelet count ([1]; N = 30): 8 (27%) n (%) and 8 (27) n (%)
- GSK3326595-related TEAE: Dysgeusia ([1]; N = 30): 7 (23%) n (%) and 7 (23) n (%)
- GSK3326595-related TEAE: Fatal SAE ([1]; N = 30): 1 (3) n (%)
- GSK3326595-related TEAE: Fatigue ([1]; N = 30): 6 (20%) n (%) and 6 (20) n (%)
- GSK3326595-related TEAE: Nausea ([1]; N = 30): 6 (20%) n (%) and 6 (20) n (%)
- GSK3326595-related TEAE: Neutrophil count decreased ([1]; N = 30): 4 (13%) n (%) and 4 (13) n (%)
- GSK3326595-related TEAE: Thrombocytopenia ([1]; N = 30): 3 (10%) n (%) and 3 (10) n (%)
- Patients who died during the study ([1]; N = 30): 83%
- SAE: anemia ([1]; N = 30): 3 (10%) n (%)
- SAE: febrile neutropenia ([1]; N = 30): 5 (17%) n (%)
- SAE: pneumonia ([1]; N = 30): 4 (13%) n (%)
- SAE: sepsis ([1]; N = 30): 8 (27%) n (%)
- SAE: thrombocytopenia ([1]; N = 30): 3 (10%) n (%)
- TEAE with maximum grade of 3 or 4: anemia ([1]; N = 30): 8 (27%) n (%)
- TEAE with maximum grade of 3 or 4: decreased neutrophil count ([1]; N = 30): 7 (23%) n (%)
- TEAE with maximum grade of 3 or 4: decreased platelet count ([1]; N = 30): 11 (37%) n (%)
- TEAE with maximum grade of 3 or 4: dyspnea ([1]; N = 30): 4 (13%) n (%)
- TEAE with maximum grade of 3 or 4: fatigue ([1]; N = 30): 4 (13%) n (%)
- TEAE with maximum grade of 3 or 4: febrile neutropenia ([1]; N = 30): 6 (20%) n (%)
- TEAE with maximum grade of 3 or 4: hypotension ([1]; N = 30): 4 (13%) n (%)
- TEAE with maximum grade of 3 or 4: pneumonia ([1]; N = 30): 6 (20%) n (%)
- TEAE with maximum grade of 3 or 4: thrombocytopenia ([1]; N = 30): 5 (17%) n (%)
- TEAE: AE leading to dose interruption ([1]; N = 30): 20 (67) n (%)
- TEAE: AE leading to dose reduction ([1]; N = 30): 6 (20) n (%)
- TEAE: AE leading to study treatment withdrawn ([1]; N = 30): 7 (23) n (%)
- TEAE: Anemia ([1]; N = 30): 10 (33%) n (%) and 10 (33) n (%)
- TEAE: Any AE ([1]; N = 30): 30 (100) n (%)
- TEAE: Any SAE ([1]; N = 30): 23 (77) n (%)
- TEAE: Decreased appetite ([1]; N = 30): 9 (30%) n (%) and 9 (30) n (%)
- TEAE: Decreased platelet count ([1]; N = 30): 12 (40%) n (%) and 12 (40) n (%)
- TEAE: Diarrhea ([1]; N = 30): 13 (43%) n (%) and 13 (43) n (%)
- TEAE: Dysgeusia ([1]; N = 30): 10 (33%) n (%) and 10 (33) n (%)
- TEAE: Dyspnea ([1]; N = 30): 11 (37%) n (%) and 11 (37) n (%)
- TEAE: Fatal SAE ([1]; N = 30): 14 (47) n (%)
- TEAE: Fatigue ([1]; N = 30): 13 (43%) n (%) and 13 (43) n (%)
- TEAE: Nausea ([1]; N = 30): 9 (30%) n (%) and 9 (30) n (%)
- TEAE: thrombocytopenia ([1]; N = 30): 5 (17%) n (%)
- Treatment-related SAE: decreased neutrophil count ([1]; N = 30): 3 (10%) n (%)
- Study treatment discontinued due to sepsis ([1]; N = 30, n = 2): 7%
- Best overall response: CR ([2]; 300 mg once daily oral, n = 17): 0 n (%)
- Best overall response: Disease progression ([2]; 300 mg once daily oral, n = 17): 9 (53) n (%)
- Best overall response: HI ([2]; 300 mg once daily oral, n = 17): 0 n (%)
- Best overall response: Not evaluable ([2]; 300 mg once daily oral, n = 17): 3 (18) n (%)
- Best overall response: PR ([2]; 300 mg once daily oral, n = 17): 0 n (%)
- Best overall response: SD ([2]; 300 mg once daily oral, n = 17): 4 (24) n (%)
- Best overall response: SD lasting <8 weeks ([2]; 300 mg once daily oral, n = 17): 2 (12) n (%)
- Best overall response: SD lasting ⩾8 weeks ([2]; 300 mg once daily oral, n = 17): 2 (12) n (%)
- Best overall response: mCR ([2]; 300 mg once daily oral, n = 17): 1 (6) n (%)
- Clinical benefit rate (CR + mCR + PR + SD ⩾8 weeks + HI) ([2]; 300 mg once daily oral, n = 17): 3 (18) n (%)
- Overall response rate (CR + mCR + PR) ([2]; 300 mg once daily oral, n = 17): 1 (6) n (%)
- Best overall response: CR ([2]; 400 mg once daily oral, n = 13): 0 n (%)
- Best overall response: Disease progression ([2]; 400 mg once daily oral, n = 13): 4 (31) n (%)
- Best overall response: HI ([2]; 400 mg once daily oral, n = 13): 0 n (%)
- Best overall response: Not evaluable ([2]; 400 mg once daily oral, n = 13): 4 (31) n (%)
- Best overall response: PR ([2]; 400 mg once daily oral, n = 13): 0 n (%)
- Best overall response: SD ([2]; 400 mg once daily oral, n = 13): 5 (38) n (%)
- Best overall response: SD lasting <8 weeks ([2]; 400 mg once daily oral, n = 13): 3 (23) n (%)
- Best overall response: SD lasting ⩾8 weeks ([2]; 400 mg once daily oral, n = 13): 2 (15) n (%)
- Best overall response: mCR ([2]; 400 mg once daily oral, n = 13): 0 n (%)
- Clinical benefit rate (CR + mCR + PR + SD ⩾8 weeks + HI) ([2]; 400 mg once daily oral, n = 13): 2 (15) n (%)
- Duration of complete marrow remission ([2]; 1 patient, plain language summary): approximately 8 months
- Clinical benefit rate (CR + mCR + PR + SD ⩾8 weeks + HI) ([2]; Total, 400 or 300 mg once daily oral, N = 30): 5 (17) n (%)
- Best overall response: CR ([2]; Total, N = 30): 0 n (%)
- Best overall response: Disease progression ([2]; Total, N = 30): 13 (43) n (%)
- Best overall response: HI ([2]; Total, N = 30): 0 n (%)
- Best overall response: Not evaluable ([2]; Total, N = 30): 7 (23) n (%)
- Best overall response: PR ([2]; Total, N = 30): 0 n (%)
- Best overall response: SD ([2]; Total, N = 30): 9 (30) n (%)
- Best overall response: SD lasting <8 weeks ([2]; Total, N = 30): 5 (17) n (%)
- Best overall response: SD lasting ⩾8 weeks ([2]; Total, N = 30): 4 (13%) n (%) and 4 (13) n (%)
- Best overall response: mCR ([2]; Total, N = 30): 1 (3%) n (%) and 1 (3) n (%)
- Overall response rate (CR + mCR + PR) ([2]; Total, N = 30): 1 (3) n (%)
- Patients meeting CBR criteria ([2]; Total, N = 30): 17%
- Patients not evaluable ([2]; Total, N = 30): 23%
- Patients with disease progression while on study treatment ([2]; Total, N = 30): 43%
- Duration of mCR ([2]; one patient with MDS, 300-mg cohort): 245 days
